Most compounds without a hit are left out; they make up all but 1.6% or so of the library.
zVAD death inh = L929 zVAD cell death inhibition; L929 zVAD necroptosis rescue, ATP luminescence, 24 h; with zVAD 60 µM; viability rescue, % at 10 µM; actives 0.38% (n = 220,000);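 active = activation, scaled between plate controls, above about 75%, limit read from the data; inactive = activation under that limit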
Pf gamet viab = P. falciparum stage V gametocyte viability inhibition | P. falciparum stage V gametocytes, ATP luminescence, 24 h | inhibition, % at 10.9 µM | actives 0.065% (n = 150,000) | AID 743093;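 active = inhibition above the mean plus 3 SD of compounds within the control limits, set per campaign, cut at about 38% in these data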
MDM2 E3 inh = inhibitors of human Mdm2 E3 ubiquitin ligase. signal enhancement, % at 5 µM. cell-based MDM2 ubiquitination luciferase reporter, 2 h; 0 = plate control, 100 = twice control, blank-subtracted. actives 0.11% (n = 210,000). AID 1230;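 active = signal enhancement of 30% or more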;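 also: luminescence tracks abundance of the self-degrading MDM2-luciferase fusion protein; higher signal means inhibition of MDM2 E3 ligase activity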
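Test system: stable mammalian line carrying autodegrading MDM2–luciferase fusion reporter; quantity: 2000 cells in each well; times: 4 h cell settling then 2 h compound exposure, 37 °C; detection: luminescence with SteadyLite reagent, 15 min at room temperature; evaluation: percent signal gain over controls, blank-subtracted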
TNF death inh = blocks TNF-alpha induced death of Jurkat FADD-/- cells | Jurkat FADD-/- TNF necroptosis rescue, ATP luminescence, 24 h; 0 = TNF only, 100 = no-TNF cells | activation (protection from cell death), % at 10 µM | actives 0.068% (n = 220,000);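 active = activation, meaning protection from cell death, of at least 50% relative to plate controls; inactive = activation below 50%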;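 also: necroptosis triggered by 40 ng/mL TNF-alpha added together with compound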
Wee1 stabilizer = inhibitors of human Wee1 degradation | P30291 | HeLa Luc-Wee1K328M stability, luciferase luminescence; 100% = proteasome inhibitor MG132 effect | reporter increase, % at 5 µM | actives 1.2% (n = 220,000) | AID 1321;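 active = activation above the mean of all tested compounds plus 3 SD, set per screening run, cut at about 8.8% in these data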;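 also: cells exposed to compound for 20 h before luminescence read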
Target sequence (P30291 whole entry K328M): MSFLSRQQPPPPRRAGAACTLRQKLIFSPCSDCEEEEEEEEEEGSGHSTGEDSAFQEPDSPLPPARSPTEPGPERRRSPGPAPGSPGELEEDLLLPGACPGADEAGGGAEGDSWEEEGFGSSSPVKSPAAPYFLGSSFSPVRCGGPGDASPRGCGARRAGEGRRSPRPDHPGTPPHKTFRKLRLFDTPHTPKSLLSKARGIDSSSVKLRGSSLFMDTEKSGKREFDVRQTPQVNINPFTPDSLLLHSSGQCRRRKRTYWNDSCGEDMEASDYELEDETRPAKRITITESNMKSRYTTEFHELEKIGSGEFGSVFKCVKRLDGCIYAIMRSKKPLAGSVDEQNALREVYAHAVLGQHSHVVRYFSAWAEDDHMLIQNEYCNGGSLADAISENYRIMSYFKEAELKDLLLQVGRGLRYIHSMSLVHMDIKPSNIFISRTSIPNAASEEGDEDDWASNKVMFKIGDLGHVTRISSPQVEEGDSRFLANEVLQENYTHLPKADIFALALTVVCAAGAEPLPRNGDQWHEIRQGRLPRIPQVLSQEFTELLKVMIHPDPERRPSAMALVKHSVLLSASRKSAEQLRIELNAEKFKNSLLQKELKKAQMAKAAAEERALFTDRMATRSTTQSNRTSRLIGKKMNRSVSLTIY
Wee1 stab conf = confirmation of human Wee1 degradation inhibitors. activation, % at 5 µM. HeLa Luc-Wee1K328M degradation, luminescence; vehicle 0%, proteasome-blocked wells 100%. shares compounds with Wee1 stabilizer. AID 1410. actives 4% (n = 1,100); in the data active = activation above about 8.9%
Of the large screens only hits and unclear results are named; the others gave an inactive call (follow-up assays come after a bar, where shown).

Cc1c(N2C(=O)c3cccc4cccc(c34)C2=O)c(=O)n(-c2ccccc2)n1C	none (no result: Pf gamet viab)
C=CCC[C@H](Cc1ccc(F)cc1)C(=O)OC[C@@H](Cc1c[nH]c2ccccc12)NC(=O)[C@H](CC=C)CC(=O)N(CCO)Cc1ccccc1	none (no result: zVAD death inh, MDM2 E3 inh, TNF death inh, Wee1 stabilizer)
CC(C)(C)C(=O)Oc1cccc(Nc2ncnc3ccccc23)c1	none (no result: zVAD death inh, MDM2 E3 inh, TNF death inh, Wee1 stabilizer)
COc1ccc(NC(=O)Nc2ccccc2SC)cc1	Wee1 stabilizer 11 (no result: Pf gamet viab) | Wee1 stab conf inactive
COc1ccc(N(CC(=O)Nc2c(C)n(C)n(-c3ccccc3)c2=O)S(=O)(=O)c2ccc(F)cc2)cc1	Wee1 stabilizer 13.2 | Wee1 stab conf inactive
Cc1cccc(CCNC(=O)COc2cc(=O)n(C)c3ccccc23)c1	Wee1 stabilizer 11 | Wee1 stab conf inactive
Cc1ccccc1Nc1nnc(SCC2CCCCO2)s1 (centres undefined)	none (no result: zVAD death inh)
N#C/C(=C\c1cn[nH]c1-c1ccccc1Br)C(=O)O	Wee1 stabilizer 13 | Wee1 stab conf inactive
CC(C)N(C(=O)CSc1nnc(CNc2ccc(F)cc2)o1)C(C)C	none (no result: zVAD death inh, Pf gamet viab)
Cc1ccccc1-n1c2nc(=O)n(C)c(=O)c-2cc2ccccc21	Wee1 stabilizer 14 | Wee1 stab conf inactive
Cc1nn(Cc2ccc(Cl)cc2)c2sc(C(=O)OCC(N)=O)cc12	none (no result: Pf gamet viab)
NC(=O)CSc1cn(Cc2ccc(F)cc2)c2ccccc12	none (no result: Pf gamet viab)
CCN(CC)C(=O)CSCc1cnn(-c2ccccc2)c1-n1cccc1	Wee1 stabilizer 16 | Wee1 stab conf inactive
Cc1ccnc(NC(=O)CCCOc2cc(=O)n(C)c3ccccc23)c1	Wee1 stabilizer 14 | Wee1 stab conf 46
O=C1CCC[C@@H]2C[C@@]3(C[C@@H]4CCN1[C@H]24)Nc1cc(Cl)ccc1NC3=NCc1ccccc1	none (no result: zVAD death inh, MDM2 E3 inh, TNF death inh, Wee1 stabilizer)
Cc1nc2ccccn2c1-c1csc(Nc2cccc(O)c2)n1	Wee1 stabilizer 13.0 (no result: Pf gamet viab) | Wee1 stab conf 10.7
CC(=O)O/N=C/c1c(NCc2ccccc2)nc2c(C)cccn2c1=O	Wee1 stabilizer 12 | Wee1 stab conf inactive
Cc1ccccc1N1CC(=O)N(c2ccccc2C)CC1=O	none (no result: Pf gamet viab)
CCCCOc1ccc(NC(=O)C2CC=CCC2C(=O)O)cc1 (centres undefined)	none (no result: MDM2 E3 inh)
CCn1c(N2CCN(S(=O)(=O)c3ccc(Cl)cc3)CC2)nc2ccccc21	Wee1 stabilizer 25.6 | Wee1 stab conf inactive
Cc1nc(NC(=O)c2ccc3c(c2)OCO3)ccc1Br	Wee1 stabilizer 19 | Wee1 stab conf inactive
CNC(=O)C(=O)NCCc1ccc(Cl)cc1	Wee1 stabilizer 20 | Wee1 stab conf inactive
CCOC(=O)C1(CC2CCCCO2)CCN(C(=O)Nc2ccccc2SC)CC1 (centres undefined)	Wee1 stabilizer 12 (no result: Pf gamet viab) | Wee1 stab conf inactive
CCN(CC(=O)NCc1cccs1)c1ccc(S(=O)(=O)N2CCCC2)cn1	Wee1 stabilizer 14 | Wee1 stab conf inactive
CC(C)C(O)(C#CCN1CCCCC1)c1ccccc1 (centres undefined)	Wee1 stabilizer 12 (no result: Pf gamet viab) | Wee1 stab conf inactive
O=C(NCCCn1ccnc1)/C(=C\c1cccnc1)NC(=O)c1ccccc1F	Wee1 stabilizer 21 | Wee1 stab conf inactive
CC(C)C(C(=O)NC1=NCCS1)c1ccc(Cl)cc1 (centres undefined)	none
CNC(=O)c1ccc(OCc2ccccc2)c(OC)c1	none
Cc1nn2cc(-c3ccc(Cl)cc3)nc2s1	Wee1 stabilizer 13.8 | Wee1 stab conf inactive
COc1ccc(-c2n[nH]c(=S)n2/N=C/C=C/c2ccccc2OC)cc1	Wee1 stabilizer 11 (no result: Pf gamet viab) | Wee1 stab conf inactive
COc1ccc(N2CCN(C(=O)CCN3C(=S)NC(C)(C)CC3C)CC2)cc1 (centres undefined)	Wee1 stabilizer 11 (no result: Pf gamet viab) | Wee1 stab conf inactive
O=C(NNC(=O)C12CC3CC(CC(C3)C1)C2)[C@@H]1C[C@H]1c1ccccc1	Wee1 stabilizer 20 | Wee1 stab conf inactive
CC1(C)C(=O)NCCN1C(=O)CCCC(=O)O	Wee1 stabilizer 12 | Wee1 stab conf inactive
O=C(CSc1nc2ccccc2c(=O)n1-c1ccc(F)cc1)Nc1ccc(Cl)c(S(=O)(=O)N2CCOCC2)c1	Wee1 stabilizer 14 (no result: zVAD death inh) | Wee1 stab conf inactive
CC(=O)Nc1cccc(NC(=O)CSc2ccc(-c3cccnc3)nn2)c1	none
C/C(Cc1ccccc1)=N/NC(=O)CNC(=O)C(c1ccccc1)c1ccccc1	Wee1 stabilizer 11.5 | Wee1 stab conf inactive
Cc1ccc(S(=O)(=O)Nc2ccccc2F)cc1C(=O)NCCCN1CCCC1=O	none
O=C(N/N=C/c1cccc([N+](=O)[O-])c1)c1ccc(Br)cc1	none
CC(=O)Nc1cccc(OCCCNC(=O)C2CCC2)c1	none
CC1=C(C(=O)OCC2CCCO2)C(c2ccc(Cl)cc2)NC(=O)N1 (centres undefined)	Wee1 stabilizer 12 | Wee1 stab conf inactive
CCn1c(SCc2ccc(F)cc2)nnc1-c1nn(-c2ccccc2)ccc1=O	none
O=C(CSc1nc2ccccc2[nH]1)Nc1ccc(F)c(F)c1	none (no result: Pf gamet viab)
CN(C)c1nc(N(C)C)n(C(=O)c2cccs2)n1	none
CCOC(=O)N1CCN(C(=O)CCCCn2c(=S)[nH]c3ccsc3c2=O)CC1	Wee1 stabilizer 13 (no result: Pf gamet viab) | Wee1 stab conf inactive
C/C(=N\Nc1ccc(S(=O)(=O)Nc2ccc(Cl)cc2)cc1[N+](=O)[O-])c1ccc(N2CCOCC2)cc1	Wee1 stabilizer 11.9 | Wee1 stab conf inactive
CC(C)(C)NC(=O)c1ccc2c(c1)CCO2	none
COc1ccc(-c2cc(C(F)(F)F)n3nc(C(=O)O)cc3n2)cc1OC	none
S=c1[nH]ncn1NCc1cccc(Br)c1	none (no result: zVAD death inh, MDM2 E3 inh, TNF death inh, Wee1 stabilizer)
O=C(Nc1ccc(-c2nc3ccccc3[nH]2)cc1)c1c(F)c(F)c(F)c(F)c1F	none
COc1ccc(-c2nnc(SCC(=O)N3CCOCC3)o2)cc1OC	none (no result: Pf gamet viab)
COc1cc(/C=C2/SC(=S)N(C)C2=O)ccc1OC(=O)c1ccco1	none
Cc1nn(-c2ccc(Cl)cc2)c2sc(C(=O)c3c(N)n(C)c(=O)n(C)c3=O)cc12	none
CC(C)CNC(=S)NNC(=O)CC(C)O (centres undefined)	Wee1 stabilizer 11 | Wee1 stab conf inactive
Cc1ccc(NCCC(=O)c2ccc(Cl)cc2)cc1C	none (no result: Pf gamet viab)
CCOc1ccc(NC(=S)Nc2ccc(C)c([N+](=O)[O-])c2)cc1	Wee1 stabilizer 14 | Wee1 stab conf inactive
CCOC(=O)COc1cc(-n2c(=S)[nH]c3ccccc3c2=O)c(Cl)cc1Cl	none
O=C(Nc1ccc(Cl)cn1)C1COc2ccccc2O1 (centres undefined)	TNF death inh 88.9, Wee1 stabilizer 19.4 | Wee1 stab conf inactive
